These results are taken from ChEMBL document CHEMBL2057135, “Synthesis, antitubercular and antimicrobial evaluation of 3-(4-chlorophenyl)-4-substituted pyrazole derivatives” (2012).

Common to all, as to assay type: functional
Experiment [1] relates to Pichia kudriavzevii. Briefly: Antifungal activity against Candida krusei KCCM 11655 after 1 day. The conditions noted are these: KCCM 11655, 24 h.
The subject of experiment [2] is Cryptococcus neoformans. In words: Antifungal activity against Cryptococcus neoformans KCCM 50564 after 1 day. The conditions noted are these: KCCM 50564, 24 h.
Experiment [3] has as its system Aspergillus niger. In words: Antifungal activity against Aspergillus niger KCTC 1231 after 2 days. To be noted: KCTC 1231, 48 h.
Experiment [4] deals with Aspergillus flavus. Briefly: Antifungal activity against Aspergillus flavus KCCM 11899 after 2 days. The conditions noted are these: KCCM 11899, 48 h.
Experiment [5] deals with Escherichia coli. In words: Antibacterial activity against Escherichia coli ATCC 25922.
In experiment [6] the test system is Staphylococcus aureus. In words: Antibacterial activity against Staphylococcus aureus ATCC 29213.
Experiment [7] deals with Mycobacterium tuberculosis. In words: Antitubercular activity against Mycobacterium tuberculosis H37Rv ATCC 27294 after 7 days by BACTEC method. The conditions noted are these: H37Rv ATCC 27294, 168 h. The method in brief: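 Screened in vitro against M. tuberculosis H37Rv in a modified BACTEC 460 radiometric system. Test compound stocks were made at 1 mg/ml in DMSO and filter-sterilised through 0.22 µm PTFE filters. MIC was read, with rifampin as the reference agent.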

Values after ≈ are worked out from the molar mass of the structure shown.

What is called MIC is the least concentration at which growth counts as inhibited. Take `COc1cc(/C=N/NC(=O)c2cc(-c3ccc(Cl)cc3)n[nH]2)ccc1O`: the MIC in experiment [1] was found to be 12.5 µg/mL (≈ 33.7 µM); in experiment [2], 1.6 µg/mL (≈ 4.32 µM); in experiment [3], 25 µg/mL (≈ 67.4 µM); in experiment [4], 12.5 µg/mL (≈ 33.7 µM); in experiment [5] it was 0.017 µg/mL (≈ 0.0458 µM); in experiment [6], 0.12 µg/mL (≈ 0.324 µM). The molecule also returned an MIC in experiment [7] of 0.55 µg/mL (≈ 1.48 µM).
As for `O=C(NN1C(=O)[C@H](Cl)[C@H]1c1cccc([N+](=O)[O-])c1)c1cc(-c2ccc(Cl)cc2)n[nH]1` (racemic), the MIC in experiment [1] was found to be 100 µg/mL (≈ 224 µM); in experiment [2] it was 50 µg/mL (≈ 112 µM); in experiment [3] it was 12.5 µg/mL (≈ 28 µM); in experiment [4], 50 µg/mL (≈ 112 µM); in experiment [5], 0.33 µg/mL (≈ 0.739 µM); in experiment [6], 1.2 µg/mL (≈ 2.69 µM). In experiment [7], this molecule had an MIC of 1.99 µg/mL (≈ 4.46 µM).
For the molecule `O=C(NN1C(=O)CSC1c1ccc(O)cc1)c1cc(-c2ccc(Cl)cc2)n[nH]1` (single isomer, unassigned; (+)), the MIC was 50 µg/mL (≈ 121 µM) in experiment [1]; 1.6 µg/mL (≈ 3.86 µM) in experiment [2]; 1.6 µg/mL (≈ 3.86 µM) in experiment [3]; 12.5 µg/mL (≈ 30.1 µM) in experiment [4]; 0.017 µg/mL (≈ 0.041 µM) in experiment [5]; 0.125 µg/mL (≈ 0.301 µM) in experiment [6]. In addition, the minimal inhibitory concentration (MIC) in experiment [7] is 0.39 µg/mL (≈ 0.94 µM).
`COc1ccc([C@@H]2[C@@H](Cl)C(=O)N2NC(=O)c2cc(-c3ccc(Cl)cc3)n[nH]2)cc1` (racemic): the MIC turned out to be 12.5 µg/mL (≈ 29 µM) in experiment [1]; 1.6 µg/mL (≈ 3.71 µM) in experiment [2]; 3.2 µg/mL (≈ 7.42 µM) in experiment [3]; 12.5 µg/mL (≈ 29 µM) in experiment [4]; 0.06 µg/mL (≈ 0.139 µM) in experiment [5]; 0.0025 µg/mL (≈ 0.0058 µM) in experiment [6]. In addition, it took 1.2 µg/mL (≈ 2.78 µM) to inhibit growth in experiment [7] (MIC).
`O=C(N/N=C/c1ccccc1Cl)c1cc(-c2ccc(Cl)cc2)n[nH]1`: the MIC in experiment [1] was found to be 12.5 µg/mL (≈ 34.8 µM); in experiment [2], 3.2 µg/mL (≈ 8.91 µM); in experiment [3], 12.5 µg/mL (≈ 34.8 µM); in experiment [4], 25 µg/mL (≈ 69.6 µM); in experiment [5], 0.014 µg/mL (≈ 0.039 µM); in experiment [6] it was 0.21 µg/mL (≈ 0.585 µM). This molecule registered an MIC in experiment [7] of 0.36 µg/mL (≈ 1 µM).
For the molecule `COc1ccc(C2SCC(=O)N2NC(=O)c2cc(-c3ccc(Cl)cc3)n[nH]2)cc1` (racemic), the MIC in experiment [1] was found to be 50 µg/mL (≈ 117 µM); in experiment [2], 12.5 µg/mL (≈ 29.1 µM); in experiment [3] it was 3.2 µg/mL (≈ 7.46 µM); in experiment [4] it was 25 µg/mL (≈ 58.3 µM); in experiment [5] it was 0.04 µg/mL (≈ 0.0933 µM); in experiment [6] it was 0.5 µg/mL (≈ 1.17 µM). Also, 0.65 µg/mL (≈ 1.52 µM) was the least that counted as inhibitory in experiment [7] (MIC).
Take `COc1ccc(/C=N/NC(=O)c2cc(-c3ccc(Cl)cc3)n[nH]2)cc1`: the MIC in experiment [1] amounted to 100 µg/mL (≈ 282 µM); in experiment [2], 50 µg/mL (≈ 141 µM); in experiment [3], 12.5 µg/mL (≈ 35.2 µM); in experiment [4], 100 µg/mL (≈ 282 µM); in experiment [5], 0.01 µg/mL (≈ 0.0282 µM); in experiment [6], 0.18 µg/mL (≈ 0.507 µM). Besides, the MIC in experiment [7] was found to be 0.85 µg/mL (≈ 2.4 µM).
Turning to `COc1ccc(C2SCC(=O)N2NC(=O)c2cc(-c3ccc(Cl)cc3)n[nH]2)cc1OC` (racemic), the MIC was 12.5 µg/mL (≈ 27.2 µM) in experiment [1]; 50 µg/mL (≈ 109 µM) in experiment [2]; 6.3 µg/mL (≈ 13.7 µM) in experiment [3]; 12.5 µg/mL (≈ 27.2 µM) in experiment [4]; 0.2 µg/mL (≈ 0.436 µM) in experiment [5]; 0.06 µg/mL (≈ 0.131 µM) in experiment [6]. 1.2 µg/mL (≈ 2.61 µM) was the least that counted as inhibitory in experiment [7] (MIC).
Regarding `O=C(N/N=C/c1ccc(O)cc1)c1cc(-c2ccc(Cl)cc2)n[nH]1`, the MIC in experiment [1] amounted to 100 µg/mL (≈ 293 µM); in experiment [2], 50 µg/mL (≈ 147 µM); in experiment [3] it was 12.5 µg/mL (≈ 36.7 µM); in experiment [4], 50 µg/mL (≈ 147 µM); in experiment [5], 0.012 µg/mL (≈ 0.0352 µM); in experiment [6], 0.35 µg/mL (≈ 1.03 µM). Further, in experiment [7], the MIC was determined as 1.1 µg/mL (≈ 3.23 µM).
Take `O=C(NN1C(=O)[C@H](Cl)[C@H]1c1ccccc1O)c1cc(-c2ccc(Cl)cc2)n[nH]1` (racemic): the MIC in experiment [1] was 6.3 µg/mL (≈ 15.1 µM); in experiment [2] it was 1.6 µg/mL (≈ 3.83 µM); in experiment [3], 12.5 µg/mL (≈ 30 µM); in experiment [4], 12.5 µg/mL (≈ 30 µM); in experiment [5] it was 0.019 µg/mL (≈ 0.0455 µM); in experiment [6] it was 0.125 µg/mL (≈ 0.3 µM). Further, 0.35 µg/mL (≈ 0.839 µM) was the least that counted as inhibitory in experiment [7] (MIC).
Regarding `O=C(NN1C(=O)[C@H](Cl)[C@H]1c1ccc(Cl)cc1)c1cc(-c2ccc(Cl)cc2)n[nH]1` (racemic), the MIC was 6.3 µg/mL (≈ 14.5 µM) in experiment [1]; 1.6 µg/mL (≈ 3.67 µM) in experiment [2]; 6.3 µg/mL (≈ 14.5 µM) in experiment [3]; 12.5 µg/mL (≈ 28.7 µM) in experiment [4]; 0.01 µg/mL (≈ 0.023 µM) in experiment [5]; 0.28 µg/mL (≈ 0.643 µM) in experiment [6]. 1 µg/mL (≈ 2.3 µM) was the least that counted as inhibitory in experiment [7] (MIC).
In the case of `O=C(NN1C(=O)[C@H](Cl)[C@H]1c1ccccc1)c1cc(-c2ccc(Cl)cc2)n[nH]1` (racemic), the MIC amounted to 100 µg/mL (≈ 249 µM) in experiment [1]; 50 µg/mL (≈ 125 µM) in experiment [2]; 25 µg/mL (≈ 62.3 µM) in experiment [3]; 100 µg/mL (≈ 249 µM) in experiment [4]; 0.48 µg/mL (≈ 1.2 µM) in experiment [5]; 0.51 µg/mL (≈ 1.27 µM) in experiment [6]. For the same molecule, in experiment [7], the MIC was 1.25 µg/mL (≈ 3.12 µM).
In the case of `O=C(N/N=C/c1ccc(Cl)cc1)c1cc(-c2ccc(Cl)cc2)n[nH]1`, the MIC was determined as 12.5 µg/mL (≈ 34.8 µM) in experiment [1]; 1.6 µg/mL (≈ 4.45 µM) in experiment [2]; 12.5 µg/mL (≈ 34.8 µM) in experiment [3]; 25 µg/mL (≈ 69.6 µM) in experiment [4]; 0.012 µg/mL (≈ 0.0334 µM) in experiment [5]; 0.12 µg/mL (≈ 0.334 µM) in experiment [6]. In experiment [7], this molecule displayed a minimum inhibitory concentration (MIC) of 1.1 µg/mL (≈ 3.06 µM).
